The whole screen tested about 360,000 compounds, of which about 820 (0.23%) were called active.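 The calls were made as follows: active = compounds that cut the enzyme signal by at least half of the control window in the single-dose screen; inactive = the rest.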 For the sample, actives were picked, then their nearest neighbours and some compounds at random.

Sequence of Low molecular weight phosphotyrosine protein phosphatase (Homo sapiens) (P24666 whole entry, looked up): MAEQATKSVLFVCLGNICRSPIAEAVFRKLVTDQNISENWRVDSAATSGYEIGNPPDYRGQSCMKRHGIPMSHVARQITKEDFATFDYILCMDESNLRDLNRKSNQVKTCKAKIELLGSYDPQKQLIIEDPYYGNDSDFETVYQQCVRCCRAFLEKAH

This test concerns the target Low molecular weight phosphotyrosine protein phosphatase (Homo sapiens) (UniProt P24666). Put plainly: LMPTP phosphatase inhibitors, primary screen, biochemical, fluorescence intensity, uHTS (AID 651560).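 Also: plate controls were DMSO wells with enzyme plus substrate for no effect and substrate without enzyme for full effect.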 The settings on record: recombinant LMPTP-A, OMFP fluorogenic substrate, at 20 µM, active compounds read high. The essentials:
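Test system – LMPTP-A phosphatase enzyme · Quantity – 0.625 nM LMPTP-A final · Reagent – OMFP substrate, 400 µM final · Dosing – one test concentration per compound, 20 µM, with 3% DMSO overall · Timing – 50 min enzyme reaction at room temperature, protected from light · Detection – fluorescence intensity · Controls – substrate-only low control, DMSO enzyme-plus-substrate high control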
As to `O=C1c2ccccc2C(Nc2ccc3c(c2)OCCO3)N1Cc1ccco1` (stereo unspecified), the inhibition is 0.866% (inactive).
Under `COc1ccc(Cc2nnc(NC(=O)Cc3cccs3)s2)cc1` stands 76.7% (active); under `COC(=O)CN1C(C)=Nc2ccc(Br)cc2C1c1ccccc1` (stereo unspecified), -0.193% (inactive); under `O=c1cc(N2CCCCC2)c(-c2ccccc2)nn1Cc1cccc(F)c1`, -0.671% (inactive).
Under `NNC(=O)c1cccc(COCC(F)(F)C(F)F)c1` stands -2.64% (inactive).
Consider `O=C(CN1CCN(C(=O)c2ccco2)CC1)Nc1ccc2c(c1)OCO2`, for which the inhibition was -0.639% (inactive).
The result for `Cc1ccc(Cc2c(-c3ccc(Cl)cc3)nc3c4ccccc4ccn23)cc1` reads 6.26% (inactive); that for `CC(=O)c1ccccc1NC(=O)CC1(CC(=O)O)CCCCC1`, -1.06% (inactive).
With `O=C(O)COCC(=O)NCc1csc2ccc(Cl)cc12`, the inhibition is -1.97% (inactive).
The result for `CCOCCCNc1nc(-c2ccccc2)nc2ccccc12` reads 57.8% (active).
The result for `COc1cccc(N(C(=O)c2ccn[nH]2)C2(C(=O)Nc3c(C)cccc3C)CCCCC2)c1` reads -0.749% (inactive).
Under `C=CC1=C(C(=O)O)N2C(=O)[C@@H](NC(=O)/C(=N/OCC(=O)O)c3csc(N)n3)[C@H]2SC1` stands 77.9% (active); under `Cc1[nH]c(N)nc(=S)c1CCCNc1ccccc1`, 4.94% (inactive); under `CC1C(=O)N(Cc2cn(CC3CCCCC3)nn2)CCS(=O)(=O)N1Cc1ccc(-c2cccc(N(C)C)c2)cc1` (stereo unspecified), 2.27% (inactive).
Consider `O=S(=O)(c1ccc(Cl)cc1)N1CCCN(c2ccc(C(F)(F)F)cn2)CC1`, for which the inhibition is 2.43% (inactive).
The result for `COc1ccc(-c2oc3ncn(Cc4ccco4)c(=N)c3c2-c2ccc(OC)cc2)cc1` reads 3.1% (inactive); that for `O=C(COc1ccc([N+](=O)[O-])cc1)Nc1ccc(N2CCCC2)cc1`, 59.1% (active); that for `CCC(C)c1ccccc1NC(=O)CN(C)CC(=O)Nc1ccccc1SC` (stereo unspecified), -7.1% (inactive).
With `O=C(COC(=O)c1ccc([N+](=O)[O-])o1)NC12CC3CC(CC(C3)C1)C2`, the inhibition was 1.22% (inactive).
For the compound `c1ccc(-c2cc(N3CCCCC3)c3ccccc3n2)cc1`, the inhibition is 67.2% (active).
Regarding `Cc1cccc(NC(=O)CSc2nnc(CCCCCNC(=O)OC(C)(C)C)o2)c1C`, the inhibition is -0.643% (inactive).
The result for `CC(C)(Oc1ccc(Cl)cc1)C(=O)OCC(=O)NCCc1ccc(S(N)(=O)=O)cc1` reads -0.949% (inactive).
The result for `CNc1cnc(-c2cc(OC)c(OC)c(OC)c2)cn1` reads 0.718% (inactive).
In the case of `O=C(COc1ccc([N+](=O)[O-])cc1)Nc1cccc(C(=O)Nc2ccccc2C(=O)O)c1`, the inhibition is 0.459% (inactive).
Under `CCOCCCNC(=O)C(NC(=O)Cc1c[nH]c2ccccc12)c1ccc(OC)cc1` (stereo unspecified) stands -1.16% (inactive); under `COc1ccc(NC(=O)c2cc(=O)[nH]c3ccccc23)cc1S(=O)(=O)N1CCOCC1`, -0.651% (inactive).
The result for `Cn1c(=O)[nH]c(=O)c2c1nc(NCCCn1ccnc1)n2Cc1cccc(Br)c1` reads -1.82% (inactive); that for `CN(CCC1CCOCC1)C(=O)CC1C(=O)NCCN1Cc1cccc(F)c1` (stereo unspecified), -1.38% (inactive); that for `Cc1ccc(S(=O)(=O)N2[C@@H](c3ccc(Br)cc3)C(C(=O)O)=C[C@H]2CC2CCCC2)cc1`, 0.284% (inactive).
Under `O=C(Nc1cccnc1)c1cc2cc(Br)ccc2oc1=O` stands 45.7% (inactive).
As to `CC(C)(C)S(=O)(=O)c1ccccc1-c1noc(-c2ccccc2)c1C(N)=O`, the inhibition is -0.802% (inactive).

A word on the inhibition: it is the change of the read-out against control, counted positive when it falls.
